Results from different studies.
Protocols differ between the studies behind these lines.

CCc1cc(OC)c2nccc(N3CCc4c(cc(Cn5ccnc5)cc4-c4cn(C)nc4C(F)(F)F)C3=O)c2c1
MRT(0-inf) (male CD-1 mouse, plasma; oral, 50 mg/kg): 2.5 h

COc1nc(-c2cc(C)c(N[C@@H](C)c3cc(F)cc(F)c3)nn2)ccc1-n1cnc(C)c1
MRT(0-t) (male CD-1 mouse, plasma; oral, 5 mg/kg, single dose): 5.4 h

CC(C)(Nc1nc(-c2ccccn2)nc2ccccc12)c1ccccn1
MRT(0-t) (female BALB/c mouse, plasma; intravenous, 1 mg/kg): 1.2 h

Cc1cc(NC(=O)c2cccc3cc(-c4cccc5[nH]nc(N)c45)ccc23)ccc1F
MRT(0-inf) (male CD-1 mouse, brain; oral, 10 mg/kg): 3.74 h

CNC(=O)c1cc(OC)cc2c(N3CCc4c(cc(Cn5ccnc5)cc4-c4cn(C)nc4C(F)(F)F)C3=O)ccnc12
MRT(0-inf) (male CD-1 mouse, plasma; oral, 50 mg/kg): 2 h

COc1nc(-c2cc(C)c(N[C@@H](C)c3c(F)cc(F)cc3F)nn2)ccc1-n1cnc(C)c1
MRT(0-t) (male CD-1 mouse, plasma; intravenous, 1 mg/kg, single dose): 3.3 h

CCc1cc(C(=O)NC)c2nccc(N3CCc4c(cc(Cn5ccnc5)cc4-c4cn(C)nc4C(F)(F)F)C3=O)c2c1
MRT(0-inf) (male CD-1 mouse, plasma; oral, 50 mg/kg): 3.1 h

c1ccc(-c2nc(N3CCC(c4ccccn4)C3)c3ccccc3n2)nc1 (stereo not drawn)
MRT(0-t) (female BALB/c mouse, plasma; oral, 12.5 mg/kg): 5.1 h

CC1(C)CC[C@]2(C(=O)O)CC[C@]3(C)C(=CC[C@@H]4[C@@]5(C)C[C@@H](O)[C@H](OC(=O)/C=C/c6ccc(O)cc6)C(C)(C)[C@@H]5CC[C@]43C)[C@@H]2C1 (relative stereo)
MRT(0-inf) (mouse, plasma; intraperitoneal, 85 µmol/kg, single dose): 11.9 h
